Measured values pooled from the literature.
Lines come from different studies, so protocols differ.
PLCD1: 1-phosphatidylinositol 4,5-bisphosphate phosphodiesterase delta-1 (PLCD1, Homo sapiens, UniProt P51178)
CSNK1D: Casein kinase I isoform delta (CSNK1D, Homo sapiens, UniProt P48730)
FLT3 ITD: Receptor-type tyrosine-protein kinase FLT3 (FLT3, Homo sapiens, UniProt P36888, ITD)
HTR2B: 5-hydroxytryptamine receptor 2B (HTR2B, Homo sapiens, UniProt P41595)
HTR2C: 5-hydroxytryptamine receptor 2C (HTR2C, Homo sapiens, UniProt P28335)
FLT3 D835Y: Receptor-type tyrosine-protein kinase FLT3 (FLT3, Homo sapiens, UniProt P36888, D835Y)

CCOc1ccc(C(=O)CC(SCc2ccc(Cl)cc2)C(=O)O)cc1 (stereo not drawn)
Ki (PLCD1; ligand displacement, FP): 780 µM

O=C(NC1CCCCC1)C(=O)c1c[nH]c2ccccc12
Kd (CSNK1D; binding, SPR): 5.7 µM

Cc1n[nH]c2ccc3nc(-c4ccc(C(=O)NCCN(C)C)cc4)c4c(c3c12)CCCC4
IC50 (Receptor-type tyrosine-protein kinase FLT3 (FLT3, Homo sapiens, UniProt P36888, F691L); enzyme activity, inhibitor): 0.053 µM

CCOc1ccc(C(=O)CC(SCc2ccc(Cl)cc2)C(=O)OC)cc1 (stereo not drawn)
Ki (PLCD1; ligand displacement, FP): > 1000 µM

COCCNC(=O)c1ccc(-c2nc3ccc4[nH]ncc4c3c3c2CCCC3)cc1
IC50 (FLT3 ITD; enzyme activity, inhibitor): 0.664 µM

CCOc1cccc(C(=O)CC(SCc2ccc(Cl)cc2)C(=O)O)c1 (stereo not drawn)
Ki (PLCD1; ligand displacement, FP): 474 µM

CN(C)CCNC(=O)c1ccc(-c2nc3ccc4[nH]ncc4c3c3c2CCCC3)cc1
IC50 (FLT3 ITD; enzyme activity, inhibitor): 0.086 µM

CCCNC(=O)c1ccc2c3c1C(CC(F)(F)F)CN3CCNC2 (racemic)
Ki (HTR2B; ligand displacement, radioligand; cell membranes): 2.25 µM

CCOC(=O)c1cc(-c2ccc(OCC)cc2)oc1-c1ccc(Cl)cc1
Ki (PLCD1; ligand displacement, FP): > 100 µM

Brc1ccc2nccnc2c1
Kd (CSNK1D; binding, SPR): > 50 µM

COc1cc2c3c(c1OC)-c1c(OC)ccc(O)c1CC3N(C)CC2 (stereo not drawn)
Ki (HTR2C; cell-free assay, radioligand): 4.3 µM

N#Cc1ccc(O)cc1F
Kd (CSNK1D; binding, SPR): 20 to 50 µM

CN(C)CCNC(=O)c1ccc(-c2nc3ccc4[nH]ncc4c3c3c2CCCCC3)c(F)c1
IC50 (FLT3 D835Y; enzyme activity, inhibitor): 0.007 µM

COc1cc2c3c(c1OC)-c1c(OC)ccc(N4CCOCC4)c1CC3N(C)CC2 (stereo not drawn)
Ki (HTR2C; cell-free assay, radioligand): 2.71 µM

COc1cc(C(C)=O)c(F)cc1O
Kd (CSNK1D; binding, SPR): > 50 µM

Cc1n[nH]c2ccc3nc(-c4ccc(C(=O)NCCN(C)C)cn4)c4c(c3c12)CCCCC4
IC50 (FLT3 ITD; enzyme activity, inhibitor): 0.419 µM

COCc1n[nH]c(N)c1-c1ccc(Cl)cc1
Kd (CSNK1D; binding, SPR): > 50 µM

COc1ccccc1C(=O)CC(SCc1ccc(Cl)cc1)C(=O)O (stereo not drawn)
Ki (PLCD1; ligand displacement, FP): > 1000 µM

COc1cc2c3c(c1OC)-c1c(OC)ccc(-c4ccc(C#N)cc4)c1CC3N(C)CC2 (stereo not drawn)
Ki (HTR2B; ligand displacement, radioligand): 0.856 µM

N#Cc1ccccc1C#CCO
Kd (CSNK1D; binding, SPR): > 50 µM

O=C(O)c1cc(-c2ccc(-c3ccc(Cl)s3)cc2)c2ccc(-c3ccc(C(F)(F)F)cc3)cc2c1
Ki (HTR2C; cell-free assay, radioligand): 0.91 µM

Cc1n[nH]c2ccc3nc(-c4ccc(C(=O)NCCN(C)C)cc4F)c4c(c3c12)CCCC4
IC50 (FLT3 D835Y; enzyme activity, inhibitor): 0.005 µM

CCOc1ccc(C(=O)CC(SCc2cccc(Br)c2)C(=O)O)cc1 (stereo not drawn)
Ki (PLCD1; ligand displacement, FP): 630 µM

Cc1n[nH]c2ccc3nc(-c4ccc(C(=O)N(C)CCN(C)C)cc4)c4c(c3c12)CCC(F)(F)C4
IC50 (FLT3 ITD; enzyme activity, inhibitor): > 1 µM

c1ccc(-c2oc3ncnc(NCCCN4CCOCC4)c3c2-c2ccccc2)cc1
Kd (CSNK1D; binding, SPR): > 50 µM

CCOc1ccc(C(=O)CC(SCc2ccccc2Br)C(=O)O)cc1 (stereo not drawn)
Ki (PLCD1; ligand displacement, FP): > 1000 µM

CCn1c2ccccc2c2cc(Nc3ccnc(NCCCN4CCOCC4)n3)ccc21
Kd (CSNK1D; binding, SPR): > 50 µM

Cc1n[nH]c2ccc3nc(-c4ccc(C(=O)NCCN(C)C)cc4)c4c(c3c12)CCC(F)(F)C4
IC50 (FLT3 ITD; enzyme activity, inhibitor): 0.355 µM

COc1cccc(C(=O)CC(SCc2ccc(Cl)cc2)C(=O)O)c1 (stereo not drawn)
Ki (PLCD1; ligand displacement, FP): > 1000 µM

CN(C)C(=O)c1cc2cnc(Nc3ccc(C(=O)NCCCCCCOc4cccc5c4C(=O)N(C4CCC(=O)NC4=O)C5=O)cc3)nc2n1C1CCCC1 (stereo not drawn)
Kd (Ephrin type-B receptor 6 (EPHB6, Homo sapiens, UniProt O15197); binding, competition with immobilised ligand): < 0.2 µM
